Bioassay records: PubChem BioAssay, several laboratories
In the library only some 12% were active in any assay of this set; here they are far more common.
RAM network inh: inhibitors of the yeast RAM network | S. cerevisiae dse1pr::URA3 reporter, 5-FOA growth OD615, 2 d; analog-sensitive cbk1-as2 kinase mutant strain | inhibition, % at 50 µM | 190,000 tested, 1.8% active | AID 868;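 active means inhibition above a set limit, 3 SD over mean compound inhibition, cut at about 8.4% in these data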;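 further: 0% = DMSO-only wells with no growth and 100% = 10 µM 1-NA-PP1 full growth; inhibition rescues growth on 5-FOA so higher OD means more RAM inhibition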
ABCG2 inh: human ABCG2 inhibition, ABCB1 as counter-screen; IgMXP3 cells, JC-1 efflux, flow cytometry; 190,000 tested, 0.1% active; Q9UNQ0; inhibition, % at 6.6 µM; AID 1325;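 active means inhibition above 80%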;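 further: 0% = DMSO and 100% = nicardipine control wells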
Target sequence (Q9UNQ0 whole entry, looked up): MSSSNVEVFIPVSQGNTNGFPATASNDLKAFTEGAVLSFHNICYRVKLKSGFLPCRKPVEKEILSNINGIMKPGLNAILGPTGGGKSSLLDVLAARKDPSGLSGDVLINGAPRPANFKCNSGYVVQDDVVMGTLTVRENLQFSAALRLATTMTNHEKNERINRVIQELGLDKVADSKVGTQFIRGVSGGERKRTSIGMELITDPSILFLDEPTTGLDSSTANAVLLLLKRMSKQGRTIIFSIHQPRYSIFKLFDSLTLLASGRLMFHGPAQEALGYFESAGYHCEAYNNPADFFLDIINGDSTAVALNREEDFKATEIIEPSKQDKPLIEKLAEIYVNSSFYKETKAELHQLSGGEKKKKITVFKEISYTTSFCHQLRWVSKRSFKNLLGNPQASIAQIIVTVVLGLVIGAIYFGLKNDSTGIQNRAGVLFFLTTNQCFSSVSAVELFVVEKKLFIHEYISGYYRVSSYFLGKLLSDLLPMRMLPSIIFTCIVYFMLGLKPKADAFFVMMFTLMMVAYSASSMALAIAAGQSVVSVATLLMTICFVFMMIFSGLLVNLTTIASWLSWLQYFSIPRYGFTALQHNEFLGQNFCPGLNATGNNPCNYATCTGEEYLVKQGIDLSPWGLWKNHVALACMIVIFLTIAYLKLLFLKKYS
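Measure – % inhibition of efflux relative to nicardipine and DMSO · Test system – ABCG2 IgMXP3 and barcoded ABCB1 CCRF-Adr cell mix · Control set – nicardipine as high control, DMSO as low control · Compound – one concentration, 6.6 µM final · Signal – flow cytometry of retained JC-1 fluorescence · Timing – 10 min exposure at 25 °C with rotation, no wash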
WT yeast gro inh: growth inhibition of WT yeast, mitochondrial fusion screen. mitochondrial fusion phenotypic screen, WT strain. inhibition, % at 10 µM. 190,000 tested, 2.1% active; in the data active means inhibition above about 58%; tested in S. cerevisiae
ABCB1 block: inhibitors of human ABCB1 transporter, ABCG2 counter-screen; P08183; CCRF-Adr cells, JC-1 efflux, flow cytometry; inhibition, % at 6.6 µM; 190,000 tested, 0.067% active; AID 1326; in the data active means inhibition above about 40%;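 further: 0% = vehicle and 100% = reference inhibitor; higher value means more JC-1 retained so stronger ABCB1 efflux block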
L major viab: reduces viability of Leishmania major promastigotes | resazurin fluorescence viability | inhibition, % at 10 µM | 200,000 tested, 9% active | AID 1063; in the data active means inhibition above about 50%;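 further: promastigotes grown with compound for 44 hours at 28 °C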
Lmaj promast 1uM: blocks Leishmania major promastigote growth at 1 uM, repeat screen. shares compounds with L major viab. L. major promastigote growth, resazurin fluorescence, 48 h. inhibition, % at 1 µM. 1,100 tested, 13% active;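 active means inhibition above about 50% in both repeat tests, limit read from the data; inconclusive means one repeat under the set limit, the other over it; inactive means both repeats under the set limit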
Active calls of the source: *; ? = inconclusive; · = not tested or not shown.

SMILES	RAM network inh	ABCG2 inh	WT yeast gro inh	ABCB1 block	L major viab	Lmaj promast 1uM
Cn1c(C(=O)N2CCc3ccccc3C2)cc2c(=O)n3ccccc3nc21	-1	1	-2	0	97*	-9
CCN(CC)CCNC(=O)c1[nH]c2ccc(OCc3ccccc3)cc2c1C	-1	1	15	0	100*	-17
CC(=O)Nc1ccc(NC(=O)COC(=O)c2cnccn2)cc1	2	2	-6	1	-5	·
CCc1ccccc1NC(=S)N(CCc1ccncc1)C(C)C	2	-1	6	-1	0	·
C1=C(CCNCC2CCCCC2)CCCC1	-1	0	-27	0	92*	47
Cc1cc2c(cc1C)CSC(c1ccccc1O)SC2	1	0	44	0	97*	-9
CCc1ccc(C2c3[nH]c4ccccc4c3CCN2C(=O)CN2CCN(CC)CC2)cc1 (stereo not drawn)	-2	2	16	2	75*	-10
Cc1ccc(OCc2ccc(Br)cc2)c([N+](=O)[O-])n1	5	21	9	1	0	·
CC1(C)CC(=O)c2cnc(NC(=O)CCc3ccccc3)nc2C1	4	6	-4	0	18	·
CC1(C)CC(=O)C2=C(C1)OC1OC(=O)CC21C (stereo not drawn)	1	1	-13	0	-8	·
CCCN(CCC)c1cc(Cl)nc(N)n1	2	2	-14	0	-1	·
COc1ccc([C@@H]2Sc3cc(OC)ccc3N(CCN(C(C)C)C(C)C)C(=O)[C@H]2OC(C)=O)cc1	2	1	5	2	74*	-5
O=C(CN1CCC(n2nnc3cc(C(F)(F)F)ccc32)CC1)NCc1cccs1	1	64	10	9	79*	-3
Cc1cc(C)cc(OCC(=O)Nc2ccc3c(c2)OCO3)c1	5	4	9	1	62*	17
CSC(=S)NCc1cccnc1	0	1	-12	0	81*	8
c1ccc(CN2CCN(CCOCCOc3ccc4c(c3)CCC4)CC2)cc1	1	-1	8	-1	-2	·
CCC(=O)Nc1nc(C)c(-c2csc(Nc3ccccn3)n2)s1	0	-3	33	-1	62*	6
Cc1nn(-c2nc3ccccc3[nH]2)c(N)c1-c1ccc(Cl)cc1	1	1	0	0	65*	74*
CCc1ccc(N2C(=O)Cc3c2nc(N)c(C#N)c3N)cc1	3	5	2	0	7	·
O=c1c(Cl)c(N2CCOCC2)cnn1-c1nc2ccccc2[nH]1	0	3	11	0	4	·
CC1=Nc2ccccc2N=C(NC(=O)CSc2nnnn2-c2ccccc2)C1c1ccccc1 (stereo not drawn)	3	1	-11	0	99*	16
Cc1nc2ccccn2c(=O)c1CCN1CCC(C(=O)c2ccc(F)cc2)CC1	-1	-2	-7	-1	97*	7
CN1CCN(S(=O)(=O)c2cccc(C(=O)NCc3ccc(Cl)cc3)c2)CC1	0	2	13	1	-2	·
COc1ccc(/C(C)=N/NC(=O)CNC(=O)/C=C\c2ccco2)cc1	0	13	3	-1	-6	·
O=c1cnnc(N/N=C/C2CC=CCC2)[nH]1 (stereo not drawn)	1	3	6	1	-7	·
Cc1cccc(C(=O)Nc2ccc(N3CCN(S(C)(=O)=O)CC3)cc2)c1	6	2	14	0	-7	·
CSc1ccccc1C(=O)N1CCN(c2ncccn2)CC1	1	4	6	1	-8	·
CCOC(=O)C1=C(C)NC(=O)NC1c1ccc(Br)s1 (stereo not drawn)	2	4	5	0	66*	-9
COC(=O)C1=C(N)N(c2ccc(F)cc2)C2=C(C(=O)CCC2)C1c1ccc2c(c1)OCO2 (stereo not drawn)	3	1	7	1	72*	15
c1ccc(-c2nc(-c3ccccn3)no2)cc1	-1	0	42	0	-4	·
